Assay outcomes: PubChem BioAssay, The Scripps Research Institute Molecular Screening Center
rCAG binder – r(CAG) repeat RNA binding; AID 651821; inhibition, % at 3 µM; TO-PRO-1 dye displacement fluorescence; 370,000 compounds, 1.3% hits;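 active = inhibition above the plate cutoff, the mean of all test compounds on that plate plus 3 SD, cut at about 35% in these data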;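 also: 0% = DMSO alone and 100% = 100 µM mitoxantrone as full dye displacement; higher means more dye released from RNA so lower well fluorescence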
SIAE inh – blocks human sialic acid acetylesterase; inhibition, % at 9.66 µM; AID 1053197; 370,000 compounds, 0.69% hits; SIAE FP-Rh probe binding, fluorescence polarization;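 active = inhibition above a cutoff: mean of compounds within the control limits plus 3 SD of those, cut at about 17% in these data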;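 also: 0% = plate median of compound wells and 100% = probe without SIAE protein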
Target sequence (Q9HAT2 whole entry, looked up): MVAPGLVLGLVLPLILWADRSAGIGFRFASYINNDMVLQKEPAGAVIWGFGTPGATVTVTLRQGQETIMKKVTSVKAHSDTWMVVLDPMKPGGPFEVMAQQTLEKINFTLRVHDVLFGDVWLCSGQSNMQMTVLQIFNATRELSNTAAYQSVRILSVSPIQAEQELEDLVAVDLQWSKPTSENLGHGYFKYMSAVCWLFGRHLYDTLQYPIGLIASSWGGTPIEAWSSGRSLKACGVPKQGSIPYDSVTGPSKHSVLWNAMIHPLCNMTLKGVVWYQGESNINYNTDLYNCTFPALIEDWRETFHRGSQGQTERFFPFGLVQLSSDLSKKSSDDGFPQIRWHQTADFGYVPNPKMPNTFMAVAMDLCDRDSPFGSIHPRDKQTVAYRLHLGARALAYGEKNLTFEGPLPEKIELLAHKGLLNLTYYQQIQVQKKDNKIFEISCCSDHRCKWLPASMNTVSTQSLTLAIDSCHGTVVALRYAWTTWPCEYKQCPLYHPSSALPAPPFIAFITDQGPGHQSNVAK
TCR CD3 inh – blocks the human TCR-CD3 interaction | inhibition, % at 9.4 µM | AID 651800 | 360,000 compounds, 0.37% hits | TAMRA-labeled TCR probe fluorescence, biochemical; in the data active = inhibition above about 19%;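 also: recombinant mutant TCR 2C K166C tagged with TAMRA read by polarization; 0% = receptor in buffer alone and 100% = receptor with positive control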
ABHD4 inh – inhibits mouse alpha/beta hydrolase domain 4 | purified mABHD4, FP-Rh probe fluorescence polarization | inhibition, % at 8.92 µM | Q8VD66 | 370,000 compounds, 0.54% hits;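 active = inhibition exceeding the mean over every tested compound plus 3 SD, cut at about 30% in these data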;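 also: 0% = plate median of compound wells and 100% = S159A mutant with DMSO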
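Material: mouse ABHD4 enzyme, wild type; Benchmarks: S159A mutant high control, sample median low control; Buffer or medium: HEPES pH 7.0, NaCl, Pluronic buffer; Signal: fluorescence polarization; Read-out: percent inhibition of probe binding, normalized to plate controls; Timing: pre-incubation 45 min, probe exposure 60 min, at 25 °C; Dosing: 8.92 µM, single dose.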
HTRA1 inhibitor – inhibitors of human serine peptidase HTRA1; recombinant HTRA1, FP-rhodamine activity-based probe, fluorescence polarization; inhibition, % at 5.96 µM; 340,000 compounds, 0.5% hits; Q92743; in the data active = inhibition above about 36%;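 also: 0% = enzyme with DMSO and 100% = wells lacking enzyme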
HTRA1 conf – HTRA1 (human) inhibition, confirmation | AID 540248 | shares compounds with HTRA1 inhibitor | inhibition, % at 5.96 µM | recombinant HTRA1, FP-rhodamine activity-based probe, fluorescence polarization | 1,600 compounds, 66% hits;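 active = mean inhibition over three repeats above a set limit taken from the earlier primary screen, cut at about 37% in these data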;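 also: 0% = HTRA1 with DMSO and 100% = wells lacking HTRA1; inhibitors block probe binding so polarization drops and inhibition rises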
Numbers without * were called inactive. Shown are actives, neighbours in structure and some others; about 2.5% of the full set was active somewhere.

For CC1(NC(=O)N2CCCCC2)CCS(=O)(=O)C1 (stereo unspecified) the results were rCAG binder 0, SIAE inh 3, TCR CD3 inh 6, ABHD4 inh -2 and HTRA1 inhibitor 0.
For CNc1[nH]c(=O)[nH]c(=O)c1N=Nc1cc(Cl)ccc1Cl the results were rCAG binder 1, SIAE inh -6, TCR CD3 inh -2 and ABHD4 inh -7.
Screening COc1cc(/C=N/Nc2cccc(C)c2)ccc1OC(=O)c1cccs1 returned rCAG binder 6, SIAE inh 10, TCR CD3 inh -7, ABHD4 inh -5 and HTRA1 inhibitor 35.
`CN(C)c1ccc(C=c2c3ccccc3n3c2c2c([n+]3C)CCCC2)cc1` gave rCAG binder 19, SIAE inh -4, TCR CD3 inh -8, ABHD4 inh 8, HTRA1 inhibitor 53* and HTRA1 conf 55*.
For CCCCCCCCN1CCS(=O)(=O)N(Cc2ccc(C)cc2)C(C(=O)OC)C1 (stereo unspecified) the results were rCAG binder 0, SIAE inh 5 and ABHD4 inh -3.
Screening CCC(=O)NC(c1ccccc1OC)c1ccc2cccnc2c1O (stereo unspecified) returned HTRA1 inhibitor 41* and HTRA1 conf 43*.
For C/C(=N\NC(=O)c1cc2ccccc2cc1O)c1ccccn1 the results were rCAG binder 47*, SIAE inh 7, TCR CD3 inh -11, ABHD4 inh 21, HTRA1 inhibitor 52* and HTRA1 conf 18.
`CCOC(=O)[C@]12CCCC=C1N(Cc1ccc(Cl)cc1Cl)C(=O)[C@H](CC(=O)NCCC(C)C)C2` gave rCAG binder 5, SIAE inh 4, TCR CD3 inh -3 and ABHD4 inh -1.
`CCCCCCCCc1nc(SCC(C)=O)n[nH]1` gave rCAG binder -2, SIAE inh 3, TCR CD3 inh 7, ABHD4 inh -4 and HTRA1 inhibitor 5.
`COc1c(Br)cc(/C=N/n2c(-c3ccccc3)n[nH]c2=S)c(O)c1Br` gave rCAG binder 8, SIAE inh 7, TCR CD3 inh 10, ABHD4 inh 25, HTRA1 inhibitor 74* and HTRA1 conf 30.
Screening CN1CCN(C(c2ccccn2)c2cc(Cl)c3cccnc3c2O)CC1 (stereo unspecified) returned rCAG binder 2, SIAE inh 11, TCR CD3 inh -6, ABHD4 inh 11, HTRA1 inhibitor 39* and HTRA1 conf 66*.
CC(C)(C)C(=O)Nc1cc2c3c(c1)CC(=O)N3CCC2 was read as rCAG binder 2, SIAE inh 7, TCR CD3 inh 6, ABHD4 inh 3 and HTRA1 inhibitor 9.
COc1cccc(/C=N/NC(=O)c2nc(-c3ccccc3)cc(-c3ccccc3)n2)c1O was read as rCAG binder 5, SIAE inh 3, TCR CD3 inh 5, ABHD4 inh 2, HTRA1 inhibitor 43* and HTRA1 conf 57*.
`O=C(O)c1cccc(CN2C(=O)c3ccccc3C2=O)c1` gave rCAG binder 4, SIAE inh -1, TCR CD3 inh -13, ABHD4 inh -8 and HTRA1 inhibitor 1.
For O=c1[nH]c(/C=C/c2ccccc2Cl)c([N+](=O)[O-])c(=O)[nH]1 the results were rCAG binder 7, SIAE inh -6, TCR CD3 inh -8, ABHD4 inh -9 and HTRA1 inhibitor 3.
For O=CN(Cc1ccco1)C1(C(=O)NC2CCCCC2)CCCCC1 the results were rCAG binder -2, SIAE inh 8, TCR CD3 inh 4, ABHD4 inh 4 and HTRA1 inhibitor 2.
`CCCCC(=O)NC(c1ccccc1Cl)c1ccc2cccnc2c1O` (stereo unspecified) gave rCAG binder 3, SIAE inh 10, TCR CD3 inh -4, ABHD4 inh 10, HTRA1 inhibitor 57* and HTRA1 conf 52*.
